Activity calls are given as the source filed them. The rule behind the calls is not given here.
How the values were obtained:
Acetylcholinesterase [1] = molecular target: T1, Acetylcholinesterase (Electrophorus electricus, UniProt O42275); assay: Inhibition of Electric eel AChE using acetylthiocholine as substrate after 2 mins
Outline: (§1)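 Enzyme sources were electric eel AChE and equine serum BChE. Values are means of at least three independent determinations.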

Cholinesterase [2] = molecular target: T2, Cholinesterase (Equus caballus, UniProt P81908); assay: Inhibition of equine serum BChE using acetylthiocholine as substrate after 2 mins; outline: as §1
T2 sequence (P81908 whole entry): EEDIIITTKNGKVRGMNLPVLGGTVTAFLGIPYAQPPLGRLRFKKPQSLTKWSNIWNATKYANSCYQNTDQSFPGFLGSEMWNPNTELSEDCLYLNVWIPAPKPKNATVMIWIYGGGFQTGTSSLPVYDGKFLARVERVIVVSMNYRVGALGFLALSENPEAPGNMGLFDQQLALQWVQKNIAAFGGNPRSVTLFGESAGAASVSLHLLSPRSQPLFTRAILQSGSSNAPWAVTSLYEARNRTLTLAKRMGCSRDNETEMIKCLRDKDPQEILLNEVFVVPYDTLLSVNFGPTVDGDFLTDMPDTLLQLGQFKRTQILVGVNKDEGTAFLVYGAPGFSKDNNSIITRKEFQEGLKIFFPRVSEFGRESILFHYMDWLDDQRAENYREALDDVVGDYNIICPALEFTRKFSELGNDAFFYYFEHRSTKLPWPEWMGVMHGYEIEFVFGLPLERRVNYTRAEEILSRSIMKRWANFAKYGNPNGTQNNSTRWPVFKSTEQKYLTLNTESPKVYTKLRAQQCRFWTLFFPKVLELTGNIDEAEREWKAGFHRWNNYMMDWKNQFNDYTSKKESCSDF

[3] = Selectivity ratio of IC50 for Electric eel AChE to IC50 for equine serum BChE
Outline: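 Selectivity ratio calculated as IC50(AChE)/IC50(BChE). AChE was from electric eel and BChE from equine serum. Each IC50 is a mean of at least three independent determinations.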

[4] = Antioxidant activity assessed as trolox equivalents of peroxyl radical scavenging activity by ORAC assay; format: functional
Outline: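 ORAC assay: measures how well each compound protects fluorescein from destruction by peroxyl radicals. Capacity is expressed as trolox equivalents, with trolox as the reference.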

HT-22 [5] = assay: Neuroprotective activity against glutamate-induced oxidative stress in mouse HT22 cells assessed as reduction of intracellular ROS formation at 10 uM after 24 hrs by MTT assay; format: functional, cell-based
Outline: (§2)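 Murine hippocampal HT-22 cells, which lack ionotropic glutamate receptors, were challenged with extracellular glutamate to cause oxidative (oxytotic) cell death. Compounds were tested at 10 μM and 5 μM against this glutamate-induced toxicity.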

HT-22 [6] = assay: Neuroprotective activity against glutamate-induced oxidative stress in mouse HT22 cells assessed as reduction of intracellular ROS formation at 5 uM after 24 hrs by MTT assay; format: functional, cell-based; outline: as §2
[7] = molecular target: Acetylcholinesterase (Electrophorus electricus) (UniProt O42275); assay: Inhibition of Electric eel AChE using acetylthiocholine as substrate at 100 uM after 2 mins
Chain of Acetylcholinesterase (Electrophorus electricus) (O42275 24-633 limits assumed): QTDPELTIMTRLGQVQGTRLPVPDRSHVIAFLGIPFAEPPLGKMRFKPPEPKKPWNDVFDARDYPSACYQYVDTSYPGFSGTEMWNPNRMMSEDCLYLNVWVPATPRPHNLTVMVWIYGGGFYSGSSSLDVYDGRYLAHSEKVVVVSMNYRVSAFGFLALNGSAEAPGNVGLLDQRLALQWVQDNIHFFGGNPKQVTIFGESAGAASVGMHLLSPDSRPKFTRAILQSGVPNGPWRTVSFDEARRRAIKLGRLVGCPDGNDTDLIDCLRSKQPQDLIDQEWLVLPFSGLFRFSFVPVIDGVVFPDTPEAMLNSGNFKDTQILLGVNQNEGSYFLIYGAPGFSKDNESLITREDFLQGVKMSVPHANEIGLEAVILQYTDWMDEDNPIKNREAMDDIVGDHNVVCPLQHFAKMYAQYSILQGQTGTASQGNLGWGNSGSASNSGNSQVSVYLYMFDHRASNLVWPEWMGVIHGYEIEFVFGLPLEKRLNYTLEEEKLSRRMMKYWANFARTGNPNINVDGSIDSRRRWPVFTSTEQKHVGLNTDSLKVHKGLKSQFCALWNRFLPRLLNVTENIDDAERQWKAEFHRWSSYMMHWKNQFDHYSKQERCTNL
Outline: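 Enzyme sources were electric eel AChE and equine serum BChE. Values are means of at least three independent determinations. Single-point entries are % inhibition at 100 μM.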

[8] = molecular target: Acetylcholinesterase (Electrophorus electricus) (UniProt O42275); assay: Time dependent inhibition of Electric eel AChE assessed as stability constants of inhibitor-enzyme complex using acetylthiocholine as substrate at 10 to 50 nM after 60 mins
Cholinesterase [9] = molecular target: T2, Cholinesterase; assay: Time dependent inhibition of equine serum BChE assessed as stability constants of inhibitor-enzyme complex using acetylthiocholine as substrate after 60 mins
Acetylcholinesterase [10] = molecular target: T1, Acetylcholinesterase; assay: Time dependent inhibition of Electric eel AChE assessed as stability constants of inhibitor-enzyme complex using acetylthiocholine as substrate after 60 mins

T1 sequence (O42275 whole entry): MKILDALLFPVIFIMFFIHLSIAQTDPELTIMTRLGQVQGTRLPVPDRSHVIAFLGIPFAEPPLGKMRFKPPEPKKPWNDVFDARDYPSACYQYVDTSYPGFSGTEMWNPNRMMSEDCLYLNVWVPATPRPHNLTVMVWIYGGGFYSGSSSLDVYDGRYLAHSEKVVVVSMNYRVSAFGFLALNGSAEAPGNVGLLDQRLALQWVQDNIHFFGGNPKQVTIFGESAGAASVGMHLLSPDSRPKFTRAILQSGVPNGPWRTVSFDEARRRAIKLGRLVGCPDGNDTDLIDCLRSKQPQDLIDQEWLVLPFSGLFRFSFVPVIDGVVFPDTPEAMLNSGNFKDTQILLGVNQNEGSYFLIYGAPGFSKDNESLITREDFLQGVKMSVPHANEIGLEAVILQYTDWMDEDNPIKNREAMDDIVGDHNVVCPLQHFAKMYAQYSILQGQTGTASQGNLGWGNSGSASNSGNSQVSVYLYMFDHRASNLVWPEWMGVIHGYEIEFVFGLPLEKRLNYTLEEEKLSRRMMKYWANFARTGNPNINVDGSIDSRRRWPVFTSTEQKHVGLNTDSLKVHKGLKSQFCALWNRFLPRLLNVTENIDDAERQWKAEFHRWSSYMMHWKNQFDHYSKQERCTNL

Row | Compound | IC50 (Acetylcholinesterase [1]; read-out: IC50) [µM] | IC50 (Cholinesterase [2]; read-out: IC50) [µM] | Ratio IC50 [3] | Ratio [4] | Activity (HT-22 [5]) | Activity (HT-22 [6]) | inhibition [7] | inhibition [8] | Ki (Cholinesterase [9]) [µM] | IC50 (Acetylcholinesterase [1]; read-out: pIC50 (converted)) [µM] | IC50 (Cholinesterase [2]; read-out: pIC50 (converted)) [µM] | Ki (Acetylcholinesterase [10]) [µM]
1 | CN1c2ccc(O)cc2CN2CCCc3ccccc3C21 (configuration not stated) | 37.8 | 7.3 | 5.2 | 2.48 | Active | Active |  |  |  |  |  | 
2 | CCCCCCCNC(=O)Oc1ccc2c(c1)CN1CCCC1N2C (configuration not stated) | 32.3 | 1.95 | 16.6 | 1.03 | Active | Active |  |  |  |  |  | 
3 | Cc1ccccc1NC(=O)Oc1ccc2c(c1)CN1CCCC1N2C (configuration not stated) | 66.3 | 4.11 | 16.1 |  |  |  |  |  |  |  |  | 
4 | CC(C)c1ccc(NC(=O)Oc2ccc3c(c2)CN2CCCC2N3C)cc1 (configuration not stated) |  | 3 | > 66.6 |  |  |  |  |  |  |  |  | 
5 | CN1c2ccc(O)cc2CN2CCc3ccccc3C21 (configuration not stated) | 110 | 44.3 | 2.5 | 2.87 | Active | Active |  |  |  |  |  | 
6 | COc1cccc(NC(=O)Oc2ccc3c(c2)CN2CCCC2N3C)c1 (configuration not stated) | 40.2 | 7.52 | 5.3 |  |  |  |  |  |  |  |  | 
7 | CC(C)c1ccc(NC(=O)Oc2ccc3c(c2)CN2CCc4ccccc4C2N3C)cc1 (configuration not stated) |  | 0.131 | > 1500 |  |  |  |  |  |  |  |  | 
8 | COc1ccc2c(c1)CN1CCc3ccccc3C1N2C (configuration not stated) | 232 | 55.6 | 4.2 | 0.51 |  | inactive |  |  |  |  |  | 
9 | CN1c2ccccc2CN2CCc3ccccc3C21 (configuration not stated) | 145 | 44 | 3.3 | 0.92 | inactive |  |  |  |  |  |  | 
10 | CCCCCCCNC(=O)Oc1ccc2c(c1)CN1CCc3ccccc3C1N2C (configuration not stated) |  | 0.06 | > 15000 | 0.3 | Active |  | inactive | inactive | 0.0127 |  |  | 
11 | CN1c2ccccc2CN2CCCC21 (configuration not stated) | 131 | 38.9 | 3.4 |  |  |  |  |  |  |  |  | 
12 | COc1cccc(NC(=O)Oc2ccc3c(c2)CN2CCc4ccccc4C2N3C)c1 (configuration not stated) |  | 0.218 | > 900 |  |  |  |  |  |  |  |  | 
13 | CN1c2ccccc2CN2CCCc3ccccc3C21 (configuration not stated) |  | 23.7 | > 8.4 |  |  |  |  |  |  |  |  | 
14 | CN1c2ccc(O)cc2CN2CCCC21 (configuration not stated) | 30.6 | 41 | 0.75 | 3.43 | Active | Active |  |  |  | 30.2 |  | 
15 | Cc1ccccc1NC(=O)Oc1ccc2c(c1)CN1CCc3ccccc3C1N2C (configuration not stated) |  | 0.144 | > 1350 |  |  |  |  |  |  |  |  | 
16 | CCCCCCCNC(=O)Oc1ccc2c(c1)CN1CCCc3ccccc3C1N2C (configuration not stated) |  | 0.046 | > 4000 | 0.86 | Active |  |  |  |  |  |  | 
17 | CCN(C)C(=O)Oc1ccc2c(c1)CN1CCc3ccccc3C1N2C (configuration not stated) | 24.4 | 0.45 | 54.2 | 0.65 | inactive |  |  |  | 0.275 | 234 | 24.5 | 1.12
18 | COc1ccc2c(c1)CN1CCCc3ccccc3C1N2C (configuration not stated) |  | 29.7 | > 6.7 | 1.2 |  |  |  |  |  |  |  | 

From ChEMBL document CHEMBL2150892, “Neuroprotective Tri- and Tetracyclic BChE Inhibitors Releasing Reversible Inhibitors upon Carbamate Transfer” (ACS Med Chem Lett, 2012)
